{"source": "ChEMBL document CHEMBL1649529", "about": "“Identifying exposure targets for treatment of staphylococcal pneumonia with ceftobiprole” (Antimicrob Agents Chemother, 2009)", "key": {"[1]": {"assay": "Plasma protein binding in mouse", "assay_type": "ADME, cell-free", "details": "read-out: PPB (converted)"}, "[2]": {"assay": "Drug level in plasma of healthy human at 500 mg, iv administered as 2-h infusion every 8 h after 2.5 hrs"}, "[3]": {"assay": "Volume of distribution in epithelial lining fluid of healthy human at 500 mg, iv administered as 2-h infusion every 8 h", "details": "in vivo"}, "[4]": {"assay": "AUC in epithelial lining fluid of healthy human at 500 mg, iv administered as 2-h infusion every 8 h", "details": "in vivo"}, "[5]": {"assay": "Drug level in epithelial lining fluid of healthy human at 500 mg, iv administered as 2-h infusion every 8 h after 2.5 hrs", "details": "read-out: Drug uptake"}, "[6]": {"assay": "Drug level in plasma of healthy human at 500 mg, iv administered as 2-h infusion every 8 h after 4 hrs"}, "[7]": {"assay": "Drug level in epithelial lining fluid of healthy human at 500 mg, iv administered as 2-h infusion every 8 h after 4 hrs", "details": "read-out: Drug uptake"}, "Staphylococcus aureus [8]": {"system": "Staphylococcus aureus", "assay": "Antibacterial activity against hospital-acquired methicillin-resistant Staphylococcus aureus clinical isolates", "assay_type": "functional", "outline": "(§1)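 MICs determined by CLSI dilution methodology for aerobically growing bacteria; the active drug, not the prodrug, was used for in vitro testing.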"}, "[9]": {"assay": "Drug level in epithelial lining fluid of healthy human at 500 mg, iv administered as 2-h infusion every 8 h after 8 hrs", "details": "read-out: Drug uptake"}, "Homo sapiens": {"system": "Homo sapiens", "assay": "Volume of distribution in central compartment of healthy human at 500 mg, iv administered as 2-h infusion every 8 h", "details": "in vivo"}, "[10]": {"assay": "Drug level in epithelial lining fluid of healthy human at 500 mg, iv administered as 2-h infusion every 8 h after 6 hrs", "details": "read-out: Drug uptake"}, "[11]": {"assay": "AUC in plasma of mouse", "assay_type": "ADME, cell-free", "outline": "(§2)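 Neutropenic (cyclophosphamide) female BALB/c mice were infected with S. aureus in 3% mucin by aspiration. At 6 h they received single sc doses of prodrug (1.0–25.0 mg/kg, in sterile water). Plasma was sampled at 0.25–4 h (6 mice per time point) and BAL at 0.25–4 h. Samples were citrate-stabilized and assayed by HPLC (LOQ 0.01 mg/liter), with urea correction for ELF. AUCs came from a 9,999-subject simulation.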"}, "Staphylococcus aureus [12]": {"system": "Staphylococcus aureus", "assay": "Antibacterial activity against methicillin-susceptible Staphylococcus aureus clinical isolates", "assay_type": "functional", "outline": "as §1"}, "Staphylococcus aureus [13]": {"system": "Staphylococcus aureus", "assay": "Antibacterial activity against community-acquired methicillin-resistant Staphylococcus aureus clinical isolates", "assay_type": "functional", "outline": "as §1"}, "[14]": {"assay": "Clearance in healthy human at 500 mg, iv administered as 2-h infusion every 8 h", "details": "in vivo"}, "[15]": {"assay": "Drug level in plasma of healthy human at 500 mg, iv administered as 2-h infusion every 8 h after 6 hrs"}, "[16]": {"assay": "AUC in epithelial lining fluid of mouse", "assay_type": "ADME, tissue-based", "outline": "as §2"}, "[17]": {"assay": "Fraction unbound in mouse plasma", "assay_type": "ADME, cell-free"}, "[18]": {"assay": "Drug level in plasma of healthy human at 500 mg, iv administered as 2-h infusion every 8 h after 8 hrs"}, "[19]": {"assay": "AUC in plasma of healthy human at 500 mg, iv administered as 2-h infusion every 8 h"}}, "data": [{"smiles": "Nc1nc(/C(=N/O)C(=O)N[C@@H]2C(=O)N3C(C(=O)O)=C(/C=C4\\CCN([C@@H]5CCNC5)C4=O)CS[C@H]23)ns1", "note": "[CEFTOBIPROLE]", "values": [{"measurement": "fraction unbound", "setting": "[1]", "value": 0.81}, {"measurement": "concentration at 2.5 h", "setting": "[2]", "value": 17700, "unit": "ng/mL"}, {"measurement": "Vd", "setting": "[3]", "value": 39.1, "unit": "L"}, {"measurement": "AUC", "setting": "[4]", "value": 25200, "unit": "ng·h/mL"}, {"measurement": "concentration at 2.5 h", "setting": "[5]", "value": 2550, "unit": "ng/mL"}, {"measurement": "concentration at 4 h", "setting": "[6]", "value": 12800, "unit": "ng/mL"}, {"measurement": "concentration at 4 h", "setting": "[7]", "value": 2000, "unit": "ng/mL"}, {"measurement": "MIC", "setting": "Staphylococcus aureus [8]", "value": 0.5, "unit": "µg/mL"}, {"measurement": "concentration at 8 h", "setting": "[9]", "value": 1510, "unit": "ng/mL"}, {"measurement": "Vd", "setting": "Homo sapiens", "value": 2.849, "unit": "L"}, {"measurement": "concentration at 6 h", "setting": "[10]", "value": 4580, "unit": "ng/mL"}, {"measurement": "AUC", "setting": "[11]", "value": 68800, "unit": "ng·h/mL"}, {"measurement": "MIC", "setting": "Staphylococcus aureus [12]", "value": 0.25, "unit": "µg/mL"}, {"measurement": "MIC", "setting": "Staphylococcus aureus [13]", "value": 1, "unit": "µg/mL"}, {"measurement": "CL/F", "setting": "[14]", "value": 86, "unit": "mL/min"}, {"measurement": "concentration at 6 h", "setting": "[15]", "value": 6910, "unit": "ng/mL"}, {"measurement": "AUC", "setting": "[16]", "value": 46000, "unit": "ng·h/mL"}, {"measurement": "fraction unbound", "setting": "[17]", "value": 0.81}, {"measurement": "concentration at 8 h", "setting": "[18]", "value": 3650, "unit": "ng/mL"}, {"measurement": "AUC", "setting": "[19]", "value": 98700, "unit": "ng·h/mL"}]}]}
